MBD2 DNA inh – inhibitors of human MBD2 binding to methylated oligonucleotide | Q9UBB5 | TR-FRET | inhibition, % at 4.4 µM | actives 0.31% (n = 370,000) | AID 686964; in the data active = inhibition above about 13%
UHRF1 MBD2 ctr – UHRF1 methyl-DNA binding inhibition | Q96T88 | UHRF1 binding to methylated oligo, TR-FRET | inhibition, % at 4.4 µM | AID 687016 | actives 0.75% (n = 370,000);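 also: UHRF1 SRA domain binding a hemimethylated CpG hairpin DNA probe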
TDP2 inh – blocks human TDP2 phosphodiesterase activity; AID 720702; recombinant TDP2, T5PNP hydrolysis, p-nitrophenol absorbance 415 nm; inhibition, % at 12.8 µM; actives 0.34% (n = 370,000); O95551;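 active = inhibition above the mean of all tested compounds plus 3 SD, set per campaign, cut at about 25% in these data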
Target sequence (O95551 whole entry, looked up): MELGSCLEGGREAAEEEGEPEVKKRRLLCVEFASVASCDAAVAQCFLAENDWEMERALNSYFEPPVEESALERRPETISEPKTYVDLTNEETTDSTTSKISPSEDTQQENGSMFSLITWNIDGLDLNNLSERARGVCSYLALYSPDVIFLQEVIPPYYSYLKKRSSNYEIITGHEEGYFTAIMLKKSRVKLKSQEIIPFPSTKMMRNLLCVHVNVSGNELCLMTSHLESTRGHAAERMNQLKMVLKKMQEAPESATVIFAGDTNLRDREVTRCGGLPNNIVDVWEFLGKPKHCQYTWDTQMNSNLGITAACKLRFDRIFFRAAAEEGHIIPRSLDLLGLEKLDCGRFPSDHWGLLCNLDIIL
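Assay system: Recombinant human TDP2 | Quantity: 120 nM TDP2 per well | Incubation: 2 h at 37 °C | Signal: Epi absorbance | Evaluation: Percent inhibition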
Rin1-Abl PPI inh – inhibitors of human Rin1-Abl protein interaction; AID 588664; TR-FRET Rin1/Abl binding, biochemical; actives 0.4% (n = 360,000); P00519+Q13671; inhibition, % at 7.35 µM; in the data active = inhibition above about 5%, passing the limit was not always enough
LEDGF integ inh – blocks HIV-1 LEDGF/p75-dependent DNA integration. TR-FRET IN-LEDGF/p75 DNA integration, Eu/Cy5. inhibition, % at 3.7 µM. actives 0.64% (n = 370,000);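 active = inhibition above the screen-wide mean plus 3 SD, cut at about 13% in these data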;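 also: signal is the Cy5 over europium emission ratio at 671 and 618 nm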
UHRF1 DNA bind – inhibits human UHRF1 binding to methylated oligonucleotide, MBD2 counter-screen; shares compounds with MBD2 DNA inh; TR-FRET; inhibition, % at 4.4 µM; actives 25% (n = 1,000);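 also: UHRF1 SRA domain binding a labeled hemimethylated CpG hairpin DNA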
MBD2 confirm – MBD2-DBD methyl-DNA binding inhibition, TR-FRET confirmation. AID 720531. inhibition, % at 4.4 µM. actives 26% (n = 1,000). TR-FRET MBD2-DBD binding to methylated oligonucleotide. shares compounds with MBD2 DNA inh; in the data active = inhibition above about 14%
A number is an active result. In the library only some 1.9% were active in any assay of this set; here they are far more common. Rule as the data show it, unless noted: active = inhibition above about 21%; inactive = the rest.

COc1ccccc1N1CCN(C(=O)c2ccc3c(c2)nc(C)n3-c2cc(OC)c(OC)c(OC)c2)CC1 was read as MBD2 DNA inh inactive, UHRF1 MBD2 ctr inactive, TDP2 inh inactive and LEDGF integ inh inactive.
`S=c1[nH]nc(-c2n[nH]c3c2CCC3)n1N=Cc1ccc(Br)s1` gave MBD2 DNA inh inactive, UHRF1 MBD2 ctr inactive, TDP2 inh inactive and LEDGF integ inh inactive.
Screening C=CC[C@@H](CC(=O)N(CCO)Cc1ccccc1)C(=O)N[C@@H](C)COC(=O)[C@@H](CC=C)CC(=O)OC(C)(C)C returned MBD2 DNA inh 17.1, UHRF1 MBD2 ctr 27.4, TDP2 inh inactive, Rin1-Abl PPI inh inactive, LEDGF integ inh inactive, UHRF1 DNA bind inactive and MBD2 confirm inactive.
O=C(NCc1cccnc1)C(=O)NCC1CCCO1 (configuration not stated) was read as MBD2 DNA inh inactive, UHRF1 MBD2 ctr inactive, TDP2 inh inactive, Rin1-Abl PPI inh inactive and LEDGF integ inh inactive.
`Cc1ccccc1CC1(CO)CCCN(C(=O)CCN2CCCO2)C1` (configuration not stated) gave MBD2 DNA inh 16.0, UHRF1 MBD2 ctr inactive, TDP2 inh inactive, Rin1-Abl PPI inh inactive, LEDGF integ inh inactive, UHRF1 DNA bind inactive and MBD2 confirm inactive.
For COc1ccc(-c2[nH]nc3oc(=O)cc(C)c23)cc1 the results were MBD2 DNA inh 14.5, UHRF1 MBD2 ctr inactive, TDP2 inh inactive, Rin1-Abl PPI inh inactive, LEDGF integ inh inactive, UHRF1 DNA bind inactive and MBD2 confirm inactive.
For CCc1cccc(CC)c1NC(=O)CSc1nnc(C2CC2)n1C the results were MBD2 DNA inh inactive, UHRF1 MBD2 ctr inactive, TDP2 inh inactive, Rin1-Abl PPI inh inactive and LEDGF integ inh inactive.
Screening Cc1ccc(C(=O)CC(C(=O)O)n2cccn2)cc1 (configuration not stated) returned MBD2 DNA inh inactive, UHRF1 MBD2 ctr inactive, TDP2 inh inactive, Rin1-Abl PPI inh inactive and LEDGF integ inh inactive.
O=c1[nH]c(SCCOc2ccccc2F)nc2ccccc12 was read as MBD2 DNA inh 14, UHRF1 MBD2 ctr 23, TDP2 inh inactive, Rin1-Abl PPI inh inactive, LEDGF integ inh inactive, UHRF1 DNA bind inactive and MBD2 confirm inactive.
For COc1cc(OC)cc(-c2sc3ccc(OC)cc3c2C#CC2(N)CCCCC2)c1 the results were MBD2 DNA inh 14, UHRF1 MBD2 ctr 29, TDP2 inh inactive, Rin1-Abl PPI inh inactive, LEDGF integ inh inactive, UHRF1 DNA bind inactive and MBD2 confirm inactive.
Screening N#CCC[C@@H]1CC[C@]2(CCCN(Cc3ccccc3)C2)O1 returned MBD2 DNA inh inactive, UHRF1 MBD2 ctr inactive, TDP2 inh inactive and LEDGF integ inh inactive.
For CCN1CCN(C(=O)Nc2ccccc2OC)CC1 the results were MBD2 DNA inh 14, UHRF1 MBD2 ctr inactive, TDP2 inh inactive, Rin1-Abl PPI inh inactive, LEDGF integ inh inactive, UHRF1 DNA bind inactive and MBD2 confirm inactive.
COC(=O)c1ccc2c(C(C)c3ccccc3O)c[nH]c2c1 (configuration not stated) was read as MBD2 DNA inh inactive, UHRF1 MBD2 ctr inactive, TDP2 inh inactive and LEDGF integ inh inactive.
`Cc1cc(C)c2c3c(sc2n1)C(=O)N(c1ccccc1C)CC(=O)N3` gave MBD2 DNA inh inactive, UHRF1 MBD2 ctr inactive, TDP2 inh inactive, Rin1-Abl PPI inh inactive and LEDGF integ inh inactive.
CC(C)[C@@H]1NC(=O)[C@H]2C[C@@]3(c4ccccc4)c4ccccc4N[C@H]3N2C1=O was read as MBD2 DNA inh inactive, UHRF1 MBD2 ctr inactive, TDP2 inh inactive and LEDGF integ inh inactive.
COc1ccc(C2Nc3ccccc3C(=O)N2Cc2ccco2)cc1COc1ccccc1C (configuration not stated) was read as MBD2 DNA inh inactive, UHRF1 MBD2 ctr inactive, TDP2 inh inactive and LEDGF integ inh inactive.
For O=C(CSc1nnc(-c2ccccc2)n1-c1ccc(Cl)cc1)Nc1cccc2ccccc12 the results were MBD2 DNA inh inactive, UHRF1 MBD2 ctr inactive, TDP2 inh inactive and LEDGF integ inh inactive.

Screening results as filed in PubChem BioAssay.
